Results: ChEMBL document CHEMBL1125147, “Nonsteroidal cardiotonics. 3. New 4,5-dihydro-6-(1H-indol-5-yl)pyridazin-3(2H)-ones and related compounds with positive inotropic activities” (1990)

Experiments:
Rattus norvegicus [1] = experiment: Effective dose required to produce an increase in dP/dt by 1500 mmHg/s from that of the control in the anesthetized rats.; type: functional
Procedure, shortened: (§1)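 Male SPF Sprague–Dawley rats (350–450 g), thiabutarbital sodium 80–100 mg/kg ip, tracheotomized. LV pressure measured by a Millar microtip catheter passed via the right carotid artery. Compounds given as jugular iv bolus (0.5 mL/kg) in increasing doses every 10 min. Readings taken 10 min post-dose as steady state. ED1.5 (dP/dt +1500 mmHg/s at LVP 50 mmHg) from log-linear regression, log means. Max = peak rise in dP/dt and the dose giving it.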

Felis catus [2] = experiment: Effective dose required to produce an increase in dP/dt by 1500 mmHg/s from that of the control in the anesthetized cats.; type: functional
Procedure, shortened: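 Cats of both sexes, pentobarbitone 45 mg/kg ip plus 0.1 mg/kg min infusion, pump-ventilated, open chest. Dextran 10 mL/kg iv and desacetylmetipranolol 0.3 mg/kg iv for β-blockade failure. LV pressure by Millar tip catheter via the auricle. Increasing iv bolus doses every 10 min, read at 10 min. ED1.5 (dP/dt +1500 mmHg/s at LVP 50 mmHg) by log-linear regression, log means.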

Rattus norvegicus [3] = experiment: Maximum increase in dP/dt from that of the control in the anesthetized rats at dose 10.0 mg/kg; type: functional; procedure, shortened: as §1
Felis catus [4] = experiment: Maximum increase in dP/dt from that of the control in the anesthetized cats at dose 10.0 mg/kg

Q: With CC1(C)C(=O)NN=C1c1ccc2[nH]c(-c3ccncc3)cc2c1 as the compound, how does the ED1.5 (Rattus norvegicus [1]) read?
A: 0.25 mg/kg

Q: For O=C1CCC(c2ccc3[nH]c(-c4cscn4)cc3c2)=NN1, which ED1.5 (Rattus norvegicus [1]) is on record?
A: 0.26 mg/kg

Q: How did the ED1.5 (Felis catus [2]) turn out when CC1CC(=O)NN=C1c1ccc2[nH]c(-c3ccncc3)cc2c1 (stereo not given) was run?
A: 0.007 mg/kg

Q: And the ED1.5 (Rattus norvegicus [1])?
A: 0.02 mg/kg

Q: With Oc1cnc(-c2ccc3[nH]c(-c4ccncc4)cc3c2)cn1 as the compound, how does the ED1.5 (Rattus norvegicus [1]) read?
A: 0.15 mg/kg

Q: For CCc1c(-c2ccncc2)[nH]c2ccc(C3=NNC(=O)CC3)cc12, which ED1.5 (Rattus norvegicus [1]) is on record?
A: 1.1 mg/kg

Q: How did the ED1.5 (Rattus norvegicus [1]) turn out when O=C1CCC(c2ccc3[nH]c(-c4ccncc4)cc3c2)=NN1 was run?
A: 0.04 mg/kg

Q: With Cc1c(-c2ccncc2)[nH]c2ccc(C3=NNC(=O)CC3C)cc12 (stereo not given) as the compound, how does the ED1.5 (Rattus norvegicus [1]) read?
A: 0.02 mg/kg

Q: Which ED1.5 (Felis catus [2]) does the source give for Cc1[nH]c(=O)c(C#N)cc1-c1ccncc1 [MILRINONE] here?
A: 0.04 mg/kg

Q: And the ED1.5 (Rattus norvegicus [1])?
A: 0.15 mg/kg

Q: And the Max (Rattus norvegicus [3])?
A: 3.4 mHg/s

Q: Which ED1.5 (Rattus norvegicus [1]) does the source give for Cc1c(-c2ccncc2)[nH]c2ccc(C3=NNC(=O)CC3)cc12 here?
A: 0.08 mg/kg

Q: CCOC(=O)c1cc2cc(C3=NNC(=O)CC3)ccc2[nH]1 was tested. Which ED1.5 (Rattus norvegicus [1]) did it give?
A: 1.5 mg/kg

Q: O=C1CCC(c2ccc3[nH]c(-c4ccnnc4)cc3c2)=NN1 was tested. Which ED1.5 (Rattus norvegicus [1]) did it give?
A: 0.02 mg/kg

Q: With O=C1COC(c2ccc3[nH]c(-c4ccncc4)cc3c2)=NN1 as the compound, how does the ED1.5 (Rattus norvegicus [1]) read?
A: 0.7 mg/kg

Q: With COc1ccc(-c2nc3cc(C4=NNC(=O)CC4C)ccc3[nH]2)cc1 (stereo not given) [PIMOBENDAN] as the compound, how does the ED1.5 (Felis catus [2]) read?
A: 0.6 mg/kg

Q: And the ED1.5 (Rattus norvegicus [1])?
A: 1.31 mg/kg

Q: And the Max (Felis catus [4])?
A: 2.9 mHg/s

Q: Which ED1.5 (Rattus norvegicus [1]) does the source give for O=C1CCC(c2ccc3[nH]c(-c4cccnc4)cc3c2)=NN1 here?
A: 2.5 mg/kg

Q: For O=C1CCC(c2ccc3[nH]c(-c4ccccc4O)cc3c2)=NN1, which ED1.5 (Rattus norvegicus [1]) is on record?
A: 1.04 mg/kg
